SMILES strings stand for the structures. pIC50: −log10 of the molar value. The source made the active and inactive calls. No cut-off for these calls is given here.

Consider two compounds from ChEMBL document CHEMBL4680103, “In Vitro and in Vivo Anti-Trypanosoma cruzi Activity of New Arylamine Mannich Base-Type Derivatives” (J Med Chem, 2016).

Data set [1] has as its system Trypanosoma cruzi. Description: Antitrypanosomal activity against Trypanosoma cruzi infected in African green monkey Vero cells assessed as reduction in number of trypomastigotes measured up to 10 days by Giemsa staining based hemocytometry. In kind it is functional. The note with it: time day <=10. The essentials: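 Vero cells infected with metacyclic forms (10:1) were exposed to one concentration per compound immediately after infection for 12 h at 37 °C, 5% CO2. After washing, cultures were kept 10 days with fresh medium every 48 h. Every 48 h, % infected cells and amastigotes per infected cell (200 Giemsa-stained cells) and medium trypomastigotes (Neubauer) were scored. Means of three experiments.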

The test system of data set [2] is Trypanosoma cruzi. Description: Antitrypanosomal activity against Trypanosoma cruzi Arequipa epimastigote forms incubated for 72 hrs by hemocytometry. Format: functional, organism-based. The essentials:
(§1)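 Epimastigotes grown in MTL medium with 10% inactivated FBS at 28 °C. Compounds were dissolved in DMSO (0.01% v/v) and added at 0.1–100 µM for 72 h. Parasites were counted in a Neubauer chamber. IC50 (50% growth inhibition) was derived by linear regression of Kc values. Values are averages of four determinations.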

Data set [3] has as its system Trypanosoma cruzi. Description: Antitrypanosomal activity against Trypanosoma cruzi Arequipa trypomastigote froms infected in mouse blood incubated for 24 hrs by Neubauer chamber based assay. In kind it is functional, organism-based. The essentials: (§2)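 Mouse blood taken at peak parasitemia (day 7) was diluted with uninfected blood to 4×10^6 trypomastigotes/mL, then 1:2 in RPMI 1640. Drugs from DMSO stocks were added at 1, 10, 25, 50 and 100 µM and incubated 24 h at 4–8 °C. Parasites were counted in a Neubauer chamber in triplicate. IC50 was calculated versus control.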

For data set [4], the system named is Trypanosoma cruzi. Description: Antitrypanosomal activity against Trypanosoma cruzi Tulahuen amastigote forms infected in African green monkey Vero cells incubated for 72 hrs by Giemsa staining based micrscopy. Format: functional, organism-based. The essentials: (§3)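 Vero cells (RPMI, 10% inactivated FBS, 37 °C, 5% CO2) were seeded at 1×10^4/well on coverslips and cultured 2 days. They were infected 24 h with metacyclic forms at 10:1. After washing off free parasites, drugs were added at 0.1–100 µM for 72 h. Slides were methanol-fixed and Giemsa-stained; amastigotes were counted in 200 host cells versus untreated. IC50 was calculated.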

Data set [5] concerns Trypanosoma cruzi. Description: Antitrypanosomal activity against Trypanosoma cruzi Tulahuen trypomastigote froms infected in mouse blood incubated for 24 hrs by Neubauer chamber based assay. Format: functional, organism-based. The essentials: as §2
Data set [6] relates to Trypanosoma cruzi. Description: Antitrypanosomal activity against Trypanosoma cruzi SN3 epimastigote forms incubated for 72 hrs by hemocytometry. In kind it is functional, organism-based. The note with it: SN3, 72 h. The essentials:
as §1

In data set [7] the test system is Trypanosoma cruzi. Description: Antitrypanosomal activity against Trypanosoma cruzi SN3 amastigote forms infected in African green monkey Vero cells incubated for 72 hrs by Giemsa staining based micrscopy. In kind it is functional, organism-based. The essentials:
as §3

The next data set concerns Vero. Description: Cytotoxicity in African green monkey Vero cells incubated for 72 hrs. In kind it is cell-based. The note with it: Chlorocebus sabaeus.
The subject of data set [8] is Trypanosoma cruzi. Description: Antitrypanosomal activity against Trypanosoma cruzi Arequipa trypomastigotes infected in BALB/c mouse assessed as reduction in parasitemia measured during acute phase (days 0 to 40 post infection) at 50 to 100 mg/kg, po dosed on alternating days (7 to 15 days post infection). Format: functional, organism-based. The note with it: dose 50-100 mg/kg. The essentials: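 Female BALB/c mice (8–10 weeks, 25–30 g; groups of six) were infected i.p. with 5×10^5 Arequipa blood trypomastigotes. Dosing was oral, 50 or 100 mg/kg/day, on 5 alternating days (days 7–15 pi), alongside untreated and reference-drug groups. Parasitemia was counted in 5 µL mandibular-vein blood by Neubauer chamber through day 40 pi. Data are means ± SD of six mice.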

For data set [9], the system named is Trypanosoma cruzi. Description: Antitrypanosomal activity against Trypanosoma cruzi Arequipa trypomastigotes infected in BALB/c mouse assessed as reduction in parasitemia level in brain measured during acute phase (days 0 to 40 post infection) at 100 mg/kg, po dosed on alternating days (7 to 15 days post infection) by PCR analysis. In kind it is functional, organism-based.

Data set [10] concerns Trypanosoma cruzi. Description: Antitrypanosomal activity against Trypanosoma cruzi Arequipa trypomastigotes infected in BALB/c mouse assessed as reduction in parasitemia level in heart measured during acute phase (days 0 to 40 post infection) at 50 to 100 mg/kg, po dosed on alternating days (7 to 15 days post infection) by PCR analysis. The note with it: dose 50-100 mg/kg. In kind it is functional, organism-based.

In data set [11] the test system is Trypanosoma cruzi. Description: Antitrypanosomal activity against Trypanosoma cruzi Arequipa trypomastigotes infected in BALB/c mouse assessed as reduction in parasitemia level in heart measured during acute phase (days 0 to 40 post infection) at 100 mg/kg, po dosed on alternating days (7 to 15 days post infection) by PCR analysis. Format: functional, organism-based.

For data set [12], the system named is Trypanosoma cruzi. Description: Antitrypanosomal activity against Trypanosoma cruzi Arequipa trypomastigotes infected in BALB/c mouse assessed as reduction in parasitemia level in esophagus measured during acute phase (days 0 to 40 post infection) at 100 mg/kg, po dosed on alternating days (7 to 15 days post infection) by PCR analysis. Format: functional, organism-based.

For data set [13], the system named is Trypanosoma cruzi. Description: Antitrypanosomal activity against Trypanosoma cruzi Arequipa trypomastigotes infected in BALB/c mouse assessed as reduction in parasitemia level in bone marrow measured during acute phase (days 0 to 40 post infection) at 100 mg/kg, po dosed on alternating days (7 to 15 days post infection) by PCR analysis. In kind it is functional, organism-based.

The test system of data set [14] is Trypanosoma cruzi. Description: Antitrypanosomal activity against Trypanosoma cruzi Arequipa trypomastigotes infected in BALB/c mouse assessed as reduction in parasitemia level in muscle measured during acute phase (days 0 to 40 post infection) at 100 mg/kg, po dosed on alternating days (7 to 15 days post infection) by PCR analysis. In kind it is functional, organism-based.

Data set [15] relates to Trypanosoma cruzi. Description: Antitrypanosomal activity against Trypanosoma cruzi Arequipa trypomastigotes infected in BALB/c mouse assessed as reduction in parasitemia level in lung measured during acute phase (days 0 to 40 post infection) at 100 mg/kg, po dosed on alternating days (7 to 15 days post infection) by PCR analysis. Format: functional, organism-based.
In data set [16] the test system is Trypanosoma cruzi. Description: Antitrypanosomal activity against Trypanosoma cruzi Arequipa trypomastigotes infected in BALB/c mouse assessed as reduction in splenomegaly by measuring weight percent of spleens […] at 50 mg/kg, po dosed on alternating days (7 to 15 days post infection) by PCR analysis (reference value: 1.603%). In kind it is functional. On the set-up: scale not given: the % may be the effect or the level left.

A short description of data set [17]: Genotoxicity in Salmonella typhimurium TA98 at 0.03 to 2.25 ug/plate incubated for 48 hrs in absence of liver S9 fraction by Ames test. In kind it is toxicity. The note with it: salmonella enterica subsp. enterica serovar typhimurium, s9, 48 h. The essentials: (§4)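 Preincubation Ames assay. […] Top agar with trace histidine/biotin (0.05 mM each) was added and poured onto glucose minimal agar. Plates were incubated 48 h at 37 °C and His+ revertants counted. DMSO was the negative control, with strain-appropriate positive controls. Technical triplicates.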

Data set [18] can be described thus: Genotoxicity in Salmonella typhimurium TA98 at 0.03 to 2.25 ug/plate incubated for 48 hrs in presence of liver S9 fraction by Ames test. In kind it is toxicity, subcellular. The note with it: salmonella enterica subsp. enterica serovar typhimurium, s9, 48 h. The essentials: as §4
For orientation: The Ames test uses bacterial strains that need an amino acid and regain growth without it when mutated back.

The nature of data set [19]: Genotoxicity in Salmonella typhimurium TA100 at 0.03 to 2.25 ug/plate incubated for 48 hrs in absence of liver S9 fraction by Ames test. Format: toxicity. The note with it: salmonella enterica subsp. enterica serovar typhimurium, s9, 48 h. The essentials:
as §4

A short description of data set [20]: Genotoxicity in Salmonella typhimurium TA102 at 0.03 to 2.25 ug/plate incubated for 48 hrs in presence of liver S9 fraction by Ames test. In kind it is toxicity, subcellular. The note with it: salmonella enterica subsp. enterica serovar typhimurium, s9, 48 h. The essentials:
as §4

A short description of data set [21]: Genotoxicity in Salmonella typhimurium TA1537 at 0.03 to 2.25 ug/plate incubated for 48 hrs in presence of liver S9 fraction by Ames test. In kind it is toxicity, subcellular. The note with it: salmonella enterica subsp. enterica serovar typhimurium, s9, 48 h. The essentials:
as §4

Data set [22] is described as follows: Genotoxicity in Salmonella typhimurium TA1537 at 0.03 to 2.25 ug/plate incubated for 48 hrs in absence of liver S9 fraction by Ames test. The note with it: salmonella enterica subsp. enterica serovar typhimurium, s9, 48 h. In kind it is toxicity. The essentials: as §4

Turning to `O=C(CCN1CCN(c2ccc(F)cc2)CC1)c1csc2ccc(F)cc12`, the “inhibition (INH)” value with Trypanosoma cruzi [1] is reported as 47%. In addition, the pIC50 (commonly the negative decadic logarithm of the IC50, by convention in mol/L) in the data set with Trypanosoma cruzi [2] was 4.51; in the data set on Trypanosoma cruzi [3], 6.52; in the data set with Trypanosoma cruzi [4], 5.31; in the data set on Trypanosoma cruzi [5] it was 5.72; in the data set with Trypanosoma cruzi [6], 4.91; in the data set with Trypanosoma cruzi [7], 5.10. Moreover, the pIC50 in the data set with Vero is 3.12. The result in the data set on Trypanosoma cruzi [8], in the data set on Trypanosoma cruzi [9], in the data set with Trypanosoma cruzi [10], in the data set on Trypanosoma cruzi [11], in the data set with Trypanosoma cruzi [12] and with Trypanosoma cruzi [13] was Active. The outcome in the data set with Trypanosoma cruzi [14] and with Trypanosoma cruzi [15] was Active. Further, the Activity with Trypanosoma cruzi [16] is 1.061%; in data set [17] it was “Non-Toxic”; in [18] it was “Non-Toxic”; in data set [19] it was “Non-Toxic”; in data set [20] it was “Non-Toxic”; in [21], “Non-Toxic”. Moreover, the Activity entry in data set [22] was “Non-Toxic”.
Consider `O=C(CCN1CCN(c2ccc(C(F)(F)F)cc2)CC1)c1csc2ccc(F)cc12`, for which, in the data set with Trypanosoma cruzi [1], the “inhibition (INH)” value turned out to be 68%. Moreover, the pIC50 was 4.29 in the data set on Trypanosoma cruzi [2]; 4.86 in the data set on Trypanosoma cruzi [3]; 4.59 in the data set with Trypanosoma cruzi [4]; 4.34 in the data set with Trypanosoma cruzi [5]; 5.00 in the data set on Trypanosoma cruzi [6]; 5.06 with Trypanosoma cruzi [7]. The same compound gave a pIC50 in the data set on Vero of 3.05. Also, the result with Trypanosoma cruzi [8], with Trypanosoma cruzi [9], in the data set with Trypanosoma cruzi [10], with Trypanosoma cruzi [11], in the data set with Trypanosoma cruzi [12] and in the data set on Trypanosoma cruzi [13] was Active. The result in the data set with Trypanosoma cruzi [14] and in the data set with Trypanosoma cruzi [15] was Active. The Activity with Trypanosoma cruzi [16] is 1.621%; in data set [17], “Non-Toxic”; in data set [18] it was “Non-Toxic”; in data set [19] it was “Non-Toxic”; in [20], “Non-Toxic”; in data set [21], “Non-Toxic”. For the same compound, the Activity result in data set [22] is “Non-Toxic”.
